Experimental data reported in article PMC4976804 (Current Alzheimer research, 2015).

Assays:
[1] = test system: inducible N2aTau^4RDΔK280 cells; experiment: Inhibition of Tau aggregation in inducible N2a cells, ThS+ cells counted by FACS; format: cell-based
How it was run: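 Inducible N2a-Tau4RDΔK280 cells in suspension, with 0.0005% (12 µM) ThS added. Tau induced with 1 µg/ml doxycycline. Compound at 60 µM, or 0–60 µM, for 4 days at 37 °C. Floating and adherent cells pooled, pelleted and PBS-washed. ThS+ cells counted by flow cytometry (ex 495/em 519 nm). Induced DMSO-treated sample set to 100%.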

[2] = test system: N2a cells; experiment: Cell viability of uninduced N2a cells in the presence of compounds; format: cell-based; conditions: 60 µM compound, 4 days 37°C, untreated = 100%
How it was run: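 Uninduced N2a cells (no tau expression) grown 4 days at 37 °C in culture medium with test compound at 60 µM, or at several concentrations from 0 to 60 µM. Viability measured by MTT assay per kit instructions. Values normalised to the uninduced compound-untreated sample (100%).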

O=C(NNc1nc(-c2ccc([N+](=O)[O-])cc2)cs1)c1ccc2nc[nH]c2c1 [BSc3094]
amount of ThS-positive cells (FACS), in words ([1]; 15 µM in the medium, 4 days, N2a cells expressing K18ΔK280): decreases | reduction of Tau^4RDΔK280 aggregation in N2a cells compared to control ([1]; 60 µM compound, ThS+ cells by FACS): 93% | effectiveness in reducing aggregation in N2a cells relative to the best hits ([1]; compared to our best hits): 2-3 | viability N2a cells (MTT) [2]: 101.9 ± 3.8%
